In the M2OR odorant receptor database:
Residue numbers refer to the chain shown, from its start.

How the values were obtained:
Conditions in all cases: stereoisomer not certain
OR5M8 (Homo sapiens) = molecular target: T1, OR5M8 (Homo sapiens) (UniProt Q8NGP6)
T1 sequence (whole entry): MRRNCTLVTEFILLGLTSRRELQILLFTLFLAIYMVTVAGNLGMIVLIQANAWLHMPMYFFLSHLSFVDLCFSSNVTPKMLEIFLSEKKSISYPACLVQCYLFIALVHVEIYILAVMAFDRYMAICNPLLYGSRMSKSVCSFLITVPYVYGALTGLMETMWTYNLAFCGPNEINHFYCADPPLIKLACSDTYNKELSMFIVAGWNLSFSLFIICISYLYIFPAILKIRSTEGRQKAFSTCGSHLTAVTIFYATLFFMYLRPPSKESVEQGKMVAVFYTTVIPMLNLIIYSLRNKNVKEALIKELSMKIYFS
Outline: (§1)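 Each receptor–molecule pair is labelled responsive or non-responsive (inactive) according to whether the original authors judged the measured signal statistically different from baseline. The data were taken from the main text and supplementary material of published papers and checked for typos and inconsistencies. Assay methods differed by source, with transient luciferase assays in mammalian cell lines being common.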

OR5M9 (Homo sapiens) = molecular target: T2, OR5M9 (Homo sapiens) (UniProt Q8NGP3)
T2 sequence (whole entry): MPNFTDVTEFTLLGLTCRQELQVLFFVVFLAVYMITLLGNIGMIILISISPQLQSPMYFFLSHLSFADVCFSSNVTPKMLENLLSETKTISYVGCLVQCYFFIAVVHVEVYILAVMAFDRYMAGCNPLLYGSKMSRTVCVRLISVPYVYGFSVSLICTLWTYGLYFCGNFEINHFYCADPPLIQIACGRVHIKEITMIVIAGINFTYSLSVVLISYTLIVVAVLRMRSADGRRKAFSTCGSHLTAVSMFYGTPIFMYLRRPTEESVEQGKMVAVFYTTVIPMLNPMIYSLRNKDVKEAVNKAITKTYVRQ
Outline: as §1

OR5MA L2F C311H = test system: T3, OR5MA L2F C311H
T3 sequence (whole entry): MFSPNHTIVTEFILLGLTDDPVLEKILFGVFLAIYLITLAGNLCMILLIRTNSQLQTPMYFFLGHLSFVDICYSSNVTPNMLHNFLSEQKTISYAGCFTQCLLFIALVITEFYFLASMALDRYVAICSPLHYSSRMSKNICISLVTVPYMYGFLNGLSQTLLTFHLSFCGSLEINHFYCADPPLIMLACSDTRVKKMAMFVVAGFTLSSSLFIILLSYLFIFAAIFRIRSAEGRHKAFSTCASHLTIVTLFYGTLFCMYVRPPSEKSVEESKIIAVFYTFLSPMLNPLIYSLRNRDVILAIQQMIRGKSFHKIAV
Outline: as §1

OR5MA L2F Q54H C311H = test system: T4, OR5MA L2F Q54H C311H
T4 sequence (whole entry): T3 sequence (whole entry) with Q54H
Outline: as §1

OR5P2 (Homo sapiens) = molecular target: T5, OR5P2 (Homo sapiens) (UniProt Q8WZ92)
T5 sequence (whole entry): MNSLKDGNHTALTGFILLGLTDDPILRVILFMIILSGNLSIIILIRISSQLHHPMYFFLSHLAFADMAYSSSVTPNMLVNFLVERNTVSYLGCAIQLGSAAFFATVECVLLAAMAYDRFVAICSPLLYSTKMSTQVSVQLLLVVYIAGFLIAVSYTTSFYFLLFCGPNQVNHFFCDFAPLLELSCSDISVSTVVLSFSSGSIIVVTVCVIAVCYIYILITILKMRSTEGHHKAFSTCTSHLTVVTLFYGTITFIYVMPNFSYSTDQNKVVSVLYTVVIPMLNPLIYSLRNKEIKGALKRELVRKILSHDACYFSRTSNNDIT
Outline: as §1

OR5P3 (Homo sapiens) = molecular target: T6, OR5P3 (Homo sapiens) (UniProt Q8WZ94)
T6 sequence (whole entry): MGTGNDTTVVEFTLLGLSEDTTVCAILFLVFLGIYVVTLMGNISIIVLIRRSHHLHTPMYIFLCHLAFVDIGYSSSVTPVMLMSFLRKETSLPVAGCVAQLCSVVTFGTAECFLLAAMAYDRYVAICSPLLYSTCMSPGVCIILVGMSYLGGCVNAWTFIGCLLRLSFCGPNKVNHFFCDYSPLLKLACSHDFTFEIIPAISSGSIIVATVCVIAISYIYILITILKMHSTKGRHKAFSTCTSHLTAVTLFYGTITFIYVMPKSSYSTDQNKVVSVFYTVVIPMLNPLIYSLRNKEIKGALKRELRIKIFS
Outline: as §1

OR5P3 L301R = test system: T7, OR5P3 L301R
T7 sequence (whole entry): T6 sequence (whole entry) with L301R
Outline: as §1

OR5R1 C122R S128G F184L = test system: T8, OR5R1 C122R S128G F184L
T8 sequence (whole entry): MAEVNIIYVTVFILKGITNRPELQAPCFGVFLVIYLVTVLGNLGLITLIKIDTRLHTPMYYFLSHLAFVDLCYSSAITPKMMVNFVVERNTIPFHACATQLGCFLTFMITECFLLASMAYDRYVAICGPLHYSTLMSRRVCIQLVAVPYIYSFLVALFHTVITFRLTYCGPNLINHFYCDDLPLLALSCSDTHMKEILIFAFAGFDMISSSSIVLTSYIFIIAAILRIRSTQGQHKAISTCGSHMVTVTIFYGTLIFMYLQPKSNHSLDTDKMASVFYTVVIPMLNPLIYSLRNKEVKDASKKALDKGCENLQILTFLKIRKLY
Outline: as §1

OR5T1 (Homo sapiens) = molecular target: T9, OR5T1 (Homo sapiens) (UniProt Q8NG75)
T9 sequence (whole entry): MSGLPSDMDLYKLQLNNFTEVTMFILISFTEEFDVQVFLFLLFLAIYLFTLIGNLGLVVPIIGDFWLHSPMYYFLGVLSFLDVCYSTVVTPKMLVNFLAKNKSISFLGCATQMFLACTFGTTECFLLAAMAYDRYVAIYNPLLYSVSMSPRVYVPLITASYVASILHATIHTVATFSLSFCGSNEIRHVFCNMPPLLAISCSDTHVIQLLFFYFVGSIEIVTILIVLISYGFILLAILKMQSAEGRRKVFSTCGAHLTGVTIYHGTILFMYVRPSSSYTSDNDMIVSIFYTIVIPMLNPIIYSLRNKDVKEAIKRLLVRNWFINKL
Outline: as §1

OR5T2 (Homo sapiens) = molecular target: T10, OR5T2 (Homo sapiens) (UniProt Q8NGG2)
T10 sequence (whole entry): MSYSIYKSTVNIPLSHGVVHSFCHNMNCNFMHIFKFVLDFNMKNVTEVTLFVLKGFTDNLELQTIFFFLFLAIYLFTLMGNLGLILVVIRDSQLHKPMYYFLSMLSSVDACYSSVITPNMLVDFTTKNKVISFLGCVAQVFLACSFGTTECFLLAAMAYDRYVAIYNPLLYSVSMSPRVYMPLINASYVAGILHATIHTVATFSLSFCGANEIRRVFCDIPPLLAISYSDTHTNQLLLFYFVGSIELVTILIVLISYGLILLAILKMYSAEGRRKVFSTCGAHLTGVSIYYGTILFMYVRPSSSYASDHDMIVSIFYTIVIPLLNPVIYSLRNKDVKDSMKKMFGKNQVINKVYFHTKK
Outline: as §1

OR5T2 S4G = test system: T11, OR5T2 S4G
T11 sequence (whole entry): T10 sequence (whole entry) with S4G
Outline: as §1

OR5T3 (Homo sapiens) = molecular target: T12, OR5T3 (Homo sapiens) (UniProt Q8NGG3)
T12 sequence (whole entry): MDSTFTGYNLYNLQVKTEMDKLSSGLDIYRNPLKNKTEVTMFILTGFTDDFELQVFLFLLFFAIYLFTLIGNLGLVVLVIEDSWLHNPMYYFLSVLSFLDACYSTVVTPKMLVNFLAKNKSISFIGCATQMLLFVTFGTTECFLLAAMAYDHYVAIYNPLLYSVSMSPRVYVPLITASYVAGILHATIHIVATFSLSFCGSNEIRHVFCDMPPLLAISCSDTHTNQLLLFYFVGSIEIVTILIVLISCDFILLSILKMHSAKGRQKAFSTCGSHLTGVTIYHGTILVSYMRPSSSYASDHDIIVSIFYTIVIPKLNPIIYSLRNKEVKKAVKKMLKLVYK
Outline: as §1

OR5V1 (Homo sapiens) = molecular target: T13, OR5V1 (Homo sapiens) (UniProt Q9UGF6)
T13 sequence (whole entry): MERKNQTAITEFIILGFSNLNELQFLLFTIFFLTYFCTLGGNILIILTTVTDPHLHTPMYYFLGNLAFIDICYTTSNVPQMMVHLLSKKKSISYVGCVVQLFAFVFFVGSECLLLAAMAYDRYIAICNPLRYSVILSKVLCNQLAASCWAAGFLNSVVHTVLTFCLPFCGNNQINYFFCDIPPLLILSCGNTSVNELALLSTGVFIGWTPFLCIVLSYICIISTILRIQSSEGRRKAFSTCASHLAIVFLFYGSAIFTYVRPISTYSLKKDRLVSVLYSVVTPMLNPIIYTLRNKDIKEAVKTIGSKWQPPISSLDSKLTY
Outline: as §1

OR5W2 (Homo sapiens) = molecular target: T14, OR5W2 (Homo sapiens) (UniProt Q8NH69)
T14 sequence (whole entry): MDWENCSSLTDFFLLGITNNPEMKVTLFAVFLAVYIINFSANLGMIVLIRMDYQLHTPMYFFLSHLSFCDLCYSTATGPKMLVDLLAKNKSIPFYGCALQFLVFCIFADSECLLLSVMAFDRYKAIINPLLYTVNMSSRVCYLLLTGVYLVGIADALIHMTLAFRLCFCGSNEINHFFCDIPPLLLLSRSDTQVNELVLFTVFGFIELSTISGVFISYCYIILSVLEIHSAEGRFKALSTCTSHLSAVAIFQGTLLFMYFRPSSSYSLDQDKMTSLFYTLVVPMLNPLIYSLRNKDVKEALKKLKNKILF
Outline: as §1

OR5W2 R189C = test system: T15, OR5W2 R189C
T15 sequence (whole entry): T14 sequence (whole entry) with R189C
Outline: as §1

OR6A2 (Homo sapiens) = molecular target: T16, OR6A2 (Homo sapiens) (UniProt O95222)
T16 sequence (whole entry): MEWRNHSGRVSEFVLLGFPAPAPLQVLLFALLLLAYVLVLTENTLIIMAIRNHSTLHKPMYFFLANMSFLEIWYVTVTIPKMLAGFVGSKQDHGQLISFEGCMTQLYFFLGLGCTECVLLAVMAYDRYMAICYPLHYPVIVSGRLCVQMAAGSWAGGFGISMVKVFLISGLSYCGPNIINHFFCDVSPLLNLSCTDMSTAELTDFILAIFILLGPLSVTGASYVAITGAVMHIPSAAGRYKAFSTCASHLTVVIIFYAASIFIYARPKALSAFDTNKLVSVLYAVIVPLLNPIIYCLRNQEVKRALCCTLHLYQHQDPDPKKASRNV
Outline: as §1

OR6A2 I50V = test system: T17, OR6A2 I50V
T17 sequence (whole entry): T16 sequence (whole entry) with I50V
Outline: as §1

OR6B1 (Homo sapiens) = molecular target: T18, OR6B1 (Homo sapiens) (UniProt O95007)
T18 sequence (whole entry): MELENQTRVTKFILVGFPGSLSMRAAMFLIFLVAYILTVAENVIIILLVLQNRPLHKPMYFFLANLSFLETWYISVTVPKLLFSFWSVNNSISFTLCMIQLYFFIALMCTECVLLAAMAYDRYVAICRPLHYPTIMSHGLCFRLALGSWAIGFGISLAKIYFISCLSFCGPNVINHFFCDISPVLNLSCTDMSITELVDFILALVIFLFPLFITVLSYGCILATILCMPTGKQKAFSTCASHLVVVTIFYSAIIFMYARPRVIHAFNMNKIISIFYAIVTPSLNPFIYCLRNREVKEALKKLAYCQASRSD
Outline: as §1

OR6B2 (Homo sapiens) = molecular target: T19, OR6B2 (Homo sapiens) (UniProt Q6IFH4)
T19 sequence (whole entry): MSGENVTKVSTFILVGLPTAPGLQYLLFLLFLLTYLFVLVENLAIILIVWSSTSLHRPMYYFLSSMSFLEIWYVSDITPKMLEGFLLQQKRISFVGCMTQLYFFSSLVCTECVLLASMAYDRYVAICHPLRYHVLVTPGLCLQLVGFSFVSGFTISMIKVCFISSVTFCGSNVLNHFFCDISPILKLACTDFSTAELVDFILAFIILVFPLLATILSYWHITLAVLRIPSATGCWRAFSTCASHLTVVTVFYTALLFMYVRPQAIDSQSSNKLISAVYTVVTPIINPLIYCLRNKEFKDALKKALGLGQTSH
Outline: as §1

OR6B2 R122C C179R = test system: T20, OR6B2 R122C C179R
T20 sequence (whole entry): T19 sequence (whole entry) with R122C, C179R
Outline: as §1

Measured: odorant receptor agonist call;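 also: active if original authors judged signal statistically different from baseline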

CC1=C(O)C(=O)C(C)O1 (configuration not stated)
inactive: all assays above

CC1=NC(C)C(C)S1 (configuration not stated)
inactive: all assays above

CCC1OC(=O)C(O)=C1C (configuration not stated)
inactive: all assays above

COc1cc(C(=O)O)ccc1O
inactive: OR5P3 (Homo sapiens)

CCCCCC=O
inactive: OR5P3 (Homo sapiens)

CCCC(S)CCOC(C)=O (configuration not stated)
inactive: all assays above

CCOC(=O)C(C)C
inactive: OR5P3 (Homo sapiens)

CCCCCC(=O)C(C)C(C)=O (configuration not stated)
not listed: OR5MA L2F C311H | OR5MA L2F Q54H C311H | OR5P3 L301R | OR5R1 C122R S128G F184L | OR5T2 S4G | OR5W2 R189C | OR6A2 I50V | OR6B2 R122C C179R
inactive: all other assays above

CC(=O)c1c(C)c([N+](=O)[O-])c(C(C)(C)C)c([N+](=O)[O-])c1C
not listed: OR5MA L2F C311H | OR5MA L2F Q54H C311H | OR5P3 L301R | OR5R1 C122R S128G F184L | OR5T2 S4G | OR5W2 R189C | OR6A2 I50V | OR6B2 R122C C179R
inactive: all other assays above

CCCCCCOC(C)=O
inactive: OR5P3 (Homo sapiens)

CCCCCC(S)C(C)CO (configuration not stated)
not listed: OR5MA L2F C311H | OR5MA L2F Q54H C311H | OR5P3 L301R | OR5R1 C122R S128G F184L | OR5T2 S4G | OR5W2 R189C | OR6A2 I50V | OR6B2 R122C C179R
inactive: all other assays above

CC(CO)CS (configuration not stated)
not listed: OR5MA L2F C311H | OR5MA L2F Q54H C311H | OR5P3 L301R | OR5R1 C122R S128G F184L | OR5T2 S4G | OR5W2 R189C | OR6A2 I50V | OR6B2 R122C C179R
inactive: all other assays above
